Activity calls are given as the source filed them. The calls are words filed in the database; no cut-off is given here.
Biological target: T1, Mucosa-associated lymphoid tissue lymphoma translocation protein 1 (Homo sapiens) (UniProt Q9UDY8)
T1 sequence (whole entry): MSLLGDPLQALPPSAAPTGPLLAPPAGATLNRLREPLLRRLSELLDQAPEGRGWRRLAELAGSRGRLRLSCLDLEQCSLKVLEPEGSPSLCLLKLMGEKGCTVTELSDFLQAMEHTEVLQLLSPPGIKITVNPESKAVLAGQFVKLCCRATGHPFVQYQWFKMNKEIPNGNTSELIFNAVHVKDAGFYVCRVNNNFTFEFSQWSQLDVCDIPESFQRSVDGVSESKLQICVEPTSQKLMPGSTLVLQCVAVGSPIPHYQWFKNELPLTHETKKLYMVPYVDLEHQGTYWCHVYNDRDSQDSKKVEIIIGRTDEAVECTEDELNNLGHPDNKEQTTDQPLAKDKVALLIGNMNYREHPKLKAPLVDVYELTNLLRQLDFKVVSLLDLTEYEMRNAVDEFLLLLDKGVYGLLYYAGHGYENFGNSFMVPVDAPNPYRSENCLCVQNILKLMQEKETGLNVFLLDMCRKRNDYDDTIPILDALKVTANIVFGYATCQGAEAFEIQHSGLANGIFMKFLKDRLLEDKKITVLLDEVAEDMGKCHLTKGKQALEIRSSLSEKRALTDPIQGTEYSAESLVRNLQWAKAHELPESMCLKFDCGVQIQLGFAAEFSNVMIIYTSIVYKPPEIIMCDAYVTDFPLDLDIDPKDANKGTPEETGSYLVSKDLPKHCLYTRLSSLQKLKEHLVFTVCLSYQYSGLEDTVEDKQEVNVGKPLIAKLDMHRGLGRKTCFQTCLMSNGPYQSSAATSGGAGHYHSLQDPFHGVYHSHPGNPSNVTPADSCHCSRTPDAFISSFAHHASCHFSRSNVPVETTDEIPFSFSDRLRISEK
Assay: Inhibition of MALT1 in PMA/ionomycin-stimulated human Jurkat T cells assessed as reduction in RelB cleavage at 2 uM pretreated for 4 hrs followed by 1 hr incubation with protease inhibitor MG132 and subsequent PMA/ionomycin-stimulation measured after 1 hr by Western blot analysis
Type: cell-based
In short: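 Jurkat T cells in RPMI 1640 with 10% FBS, seeded at 9×10^5 cells/well, treated with compound or DMSO for 4 h, then 1 h with MG132 (10 μM), then stimulated with PMA. RelB cleavage as the read-out of MALT1 activity, detected by Western blot.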

inhibition | SMILES
Active | O=C(CCl)Nc1ccc(-n2nc(OCCc3cn(-c4ccccc4)nn3)nc2-c2ccc(Cl)c(Cl)c2)cc1
Active | COCCOc1nc(-c2ccc(NC(=O)CCl)cc2)n(-c2ccc(Cl)c(Cl)c2)n1
Active | O=C(CCl)Nc1ccc(-n2nc(OCC(O)CO)nc2-c2ccc(Cl)c(Cl)c2)cc1 (stereo not given)
Active | COCCOCCOc1nc(-c2ccc(Cl)c(Cl)c2)n(-c2ccc(NC(=O)CCl)cc2)n1
Active | COCC(C)Oc1nc(-c2ccc(Cl)c(Cl)c2)n(-c2ccc(NC(=O)CCl)cc2)n1 (stereo not given)
Active | O=C(CCl)Nc1ccc(-n2nc(OCCCO)nc2-c2ccc(Cl)c(Cl)c2)cc1

Tested on: Toledo
Assay: Antiproliferative activity against human Toledo cells after 48 hrs by CCK8 assay
Type: functional, cell-based

SMILES | IC50
O=C(CCl)Nc1ccc(-n2nc(OCCc3cn(-c4ccccc4)nn3)nc2-c2ccc(Cl)c(Cl)c2)cc1 | 380 nM
O=C(CCl)Nc1ccc(-n2nc(OCCN3CCOCC3)nc2-c2ccc(Cl)c(Cl)c2)cc1 | 470 nM
COCCOc1nc(-c2ccc(Cl)c(Cl)c2)n(-c2ccc(NC(=O)CCl)cc2)n1 | 800 nM
COCCOc1nc(-c2ccc(Cl)cc2)n(-c2ccc(NC(=O)CCl)cc2)n1 | 1720 nM
